# Data published in ChEMBL document CHEMBL2086328, “¹⁸F-labeled 2-phenylquinoxaline derivatives as potential positron emission tomography probes for in vivo imaging of β-amyloid plaques” (Eur J Med Chem, 2012).
# What was measured:
# [1] = test system: Spleen; assay: Biodistribution in ICR mouse spleen at 370 kBq, iv after 2 mins by gamma counting; type: ADME, organism-based; conditions: in vivo
# Procedure, shortened: (§1)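 Male ICR mice (five weeks, 20–22 g), tail-vein injection of 18F tracer in 0.1 mL saline with 10% EtOH. Killed by decapitation at set times, n = 5 per time point. Organs removed, weighed and gamma-counted; %ID/g wet tissue from comparison with diluted aliquots of injected dose; mean ± SD.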
# [2] = test system: Intestine; assay: Biodistribution in ICR mouse intestine at 370 kBq, iv after 10 mins by gamma counting; type: ADME, organism-based; conditions: in vivo; procedure, shortened: as §1
# [3] = test system: Heart; assay: Biodistribution in ICR mouse heart at 370 kBq, iv after 30 mins by gamma counting; type: ADME, organism-based; conditions: in vivo, 0.5 h; procedure, shortened: as §1
# [4] = test system: Brain; assay: Ratio of drug level in ICR mouse brain after 2 mins to ICR mouse brain after 60 mins at 370 kBq, iv; type: ADME, organism-based; conditions: in vivo
# Procedure, shortened: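 Same intravenous study in ICR mice (370 kBq 18F tracer in saline/10% EtOH, n = 5 per time point). Ratio is brain %ID/g at 2 min divided by brain %ID/g at 60 min post-injection.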
# [5] = test system: Lung; assay: Biodistribution in ICR mouse lung at 370 kBq, iv after 2 mins by gamma counting; type: ADME, organism-based; conditions: in vivo; procedure, shortened: as §1
# [6] = test system: Liver; assay: Biodistribution in ICR mouse liver at 370 kBq, iv after 60 mins by gamma counting; type: ADME, organism-based; conditions: in vivo, 1 h; procedure, shortened: as §1
# [7] = test system: Blood; assay: Biodistribution in ICR mouse blood at 370 kBq, iv after 2 mins by gamma counting; type: ADME, organism-based; conditions: in vivo; procedure, shortened: as §1
# [8] = test system: Bone; assay: Biodistribution in ICR mouse bone at 370 kBq, iv after 10 mins by gamma counting; type: ADME, organism-based, Bone element; conditions: in vivo; procedure, shortened: as §1
# [9] = test system: Heart; assay: Biodistribution in ICR mouse heart at 370 kBq, iv after 10 mins by gamma counting; type: ADME, organism-based; conditions: in vivo; procedure, shortened: as §1
# [10] = test system: Bone; assay: Biodistribution in ICR mouse bone at 370 kBq, iv after 60 mins by gamma counting; type: ADME, organism-based, Bone element; conditions: in vivo, 1 h; procedure, shortened: as §1
# [11] = test system: Liver; assay: Biodistribution in ICR mouse liver at 370 kBq, iv after 2 mins by gamma counting; type: ADME, organism-based; conditions: in vivo; procedure, shortened: as §1
# [12] = test system: Spleen; assay: Biodistribution in ICR mouse spleen at 370 kBq, iv after 30 mins by gamma counting; type: ADME, organism-based; conditions: in vivo, 0.5 h; procedure, shortened: as §1
# [13] = test system: Brain; assay: Biodistribution in ICR mouse brain at 370 kBq, iv after 10 mins by gamma counting; type: ADME, organism-based; conditions: in vivo; procedure, shortened: as §1
# [14] = test system: Lung; assay: Biodistribution in ICR mouse lung at 370 kBq, iv after 10 mins by gamma counting; type: ADME, organism-based; conditions: in vivo; procedure, shortened: as §1
# [15] = test system: Brain; assay: Biodistribution in ICR mouse brain at 370 kBq, iv after 30 mins by gamma counting; type: ADME, organism-based; conditions: in vivo, 0.5 h; procedure, shortened: as §1
# [16] = test system: Liver; assay: Biodistribution in ICR mouse liver at 370 kBq, iv after 30 mins by gamma counting; type: ADME, organism-based; conditions: in vivo, 0.5 h; procedure, shortened: as §1
# [17] = test system: Lung; assay: Biodistribution in ICR mouse lung at 370 kBq, iv after 60 mins by gamma counting; type: ADME, organism-based; conditions: in vivo, 1 h; procedure, shortened: as §1
# [18] = test system: Kidney; assay: Biodistribution in ICR mouse kidney at 370 kBq, iv after 2 mins by gamma counting; type: ADME, organism-based; conditions: in vivo; procedure, shortened: as §1
# [19] = test system: Intestine; assay: Biodistribution in ICR mouse intestine at 370 kBq, iv after 2 mins by gamma counting; type: ADME, organism-based; conditions: in vivo; procedure, shortened: as §1
# [20] = test system: Kidney; assay: Biodistribution in ICR mouse kidney at 370 kBq, iv after 10 mins by gamma counting; type: ADME, organism-based; conditions: in vivo; procedure, shortened: as §1
# [21] = test system: Lung; assay: Biodistribution in ICR mouse lung at 370 kBq, iv after 30 mins by gamma counting; type: ADME, organism-based; conditions: in vivo, 0.5 h; procedure, shortened: as §1
# [22] = test system: Stomach; assay: Biodistribution in ICR mouse stomach at 370 kBq, iv after 60 mins by gamma counting; type: ADME, organism-based; conditions: in vivo, 1 h; procedure, shortened: as §1
# [23] = test system: Stomach; assay: Biodistribution in ICR mouse stomach at 370 kBq, iv after 30 mins by gamma counting; type: ADME, organism-based; conditions: in vivo, 0.5 h; procedure, shortened: as §1
# [24] = test system: Stomach; assay: Biodistribution in ICR mouse stomach at 370 kBq, iv after 10 mins by gamma counting; type: ADME, organism-based; conditions: in vivo; procedure, shortened: as §1
# [25] = test system: Bone; assay: Biodistribution in ICR mouse bone at 370 kBq, iv after 2 mins by gamma counting; type: ADME, organism-based, Bone element; conditions: in vivo; procedure, shortened: as §1
# [26] = test system: Brain; assay: Biodistribution in ICR mouse brain at 370 kBq, iv after 2 mins by gamma counting; type: ADME, organism-based; conditions: in vivo; procedure, shortened: as §1
# [27] = test system: Bone; assay: Biodistribution in ICR mouse bone at 370 kBq, iv after 30 mins by gamma counting; type: ADME, organism-based, Bone element; conditions: in vivo, 0.5 h; procedure, shortened: as §1
# [28] = test system: Blood; assay: Biodistribution in ICR mouse blood at 370 kBq, iv after 10 mins by gamma counting; type: ADME, organism-based; conditions: in vivo; procedure, shortened: as §1
# [29] = test system: Intestine; assay: Biodistribution in ICR mouse intestine at 370 kBq, iv after 30 mins by gamma counting; type: ADME, organism-based; conditions: in vivo, 0.5 h; procedure, shortened: as §1
# [30] = test system: Spleen; assay: Biodistribution in ICR mouse spleen at 370 kBq, iv after 10 mins by gamma counting; type: ADME, organism-based; conditions: in vivo; procedure, shortened: as §1
# [31] = test system: Stomach; assay: Biodistribution in ICR mouse stomach at 370 kBq, iv after 2 mins by gamma counting; type: ADME, organism-based; conditions: in vivo; procedure, shortened: as §1
# [32] = test system: Intestine; assay: Biodistribution in ICR mouse intestine at 370 kBq, iv after 60 mins by gamma counting; type: ADME, organism-based; conditions: in vivo, 1 h; procedure, shortened: as §1
# [33] = test system: Brain; assay: Biodistribution in ICR mouse brain at 370 kBq, iv after 60 mins by gamma counting; type: ADME, organism-based; conditions: in vivo, 1 h; procedure, shortened: as §1
# [34] = test system: Kidney; assay: Biodistribution in ICR mouse kidney at 370 kBq, iv after 60 mins by gamma counting; type: ADME, organism-based; conditions: in vivo, 1 h; procedure, shortened: as §1
# [35] = test system: Heart; assay: Biodistribution in ICR mouse heart at 370 kBq, iv after 60 mins by gamma counting; type: ADME, organism-based; conditions: in vivo, 1 h; procedure, shortened: as §1
# [36] = Lipophilicity, log D of the compound; type: physicochemical; conditions: octanol/water
# Procedure, shortened: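 18F tracer (740 kBq) in 3 g n-octanol plus 3 g PBS (0.05 M, pH 7.4). Vortexed 3 min at room temperature, centrifuged 5 min at 3000 rpm; weighed samples from octanol and buffer layers counted.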
# [37] = test system: Heart; assay: Biodistribution in ICR mouse heart at 370 kBq, iv after 2 mins by gamma counting; type: ADME, organism-based; conditions: in vivo; procedure, shortened: as §1
# [38] = test system: Liver; assay: Biodistribution in ICR mouse liver at 370 kBq, iv after 10 mins by gamma counting; type: ADME, organism-based; conditions: in vivo; procedure, shortened: as §1
# [39] = test system: Spleen; assay: Biodistribution in ICR mouse spleen at 370 kBq, iv after 60 mins by gamma counting; type: ADME, organism-based; conditions: in vivo, 1 h; procedure, shortened: as §1
# [40] = test system: Blood; assay: Biodistribution in ICR mouse blood at 370 kBq, iv after 60 mins by gamma counting; type: ADME, organism-based; conditions: in vivo, 1 h; procedure, shortened: as §1
# [41] = test system: Kidney; assay: Biodistribution in ICR mouse kidney at 370 kBq, iv after 30 mins by gamma counting; type: ADME, organism-based; conditions: in vivo, 0.5 h; procedure, shortened: as §1
# [42] = test system: Blood; assay: Biodistribution in ICR mouse blood at 370 kBq, iv after 30 mins by gamma counting; type: ADME, organism-based; conditions: in vivo, 0.5 h; procedure, shortened: as §1
# [43] = Binding affinity to beta-amyloid
smiles,measurement,setting,value
CNc1ccc2nc(-c3ccc(OCCOCCOCC[18F])cc3)cnc2c1,Drug uptake,[1],2.07 % ID/g
same,Drug uptake,[2],12.26 %ID
same,Drug uptake,[3],1.19 % ID/g
same,Ratio,[4],3.89
same,Drug uptake,[5],4.07 % ID/g
same,Drug uptake,[6],4.89 % ID/g
same,Drug uptake,[7],5.51 % ID/g
same,Drug uptake,[8],1 % ID/g
same,Drug uptake,[9],1.76 % ID/g
same,Drug uptake,[10],1.78 % ID/g
same,Drug uptake,[11],14.18 % ID/g
same,Drug uptake,[12],1.21 % ID/g
same,Drug uptake,[13],1.44 % ID/g
same,Drug uptake,[14],2.4 % ID/g
same,Drug uptake,[15],0.83 % ID/g
same,Drug uptake,[16],7.9 % ID/g
same,Drug uptake,[17],1.15 % ID/g
same,Drug uptake,[18],5.52 % ID/g
same,Drug uptake,[19],6.06 %ID
same,Drug uptake,[20],3.91 % ID/g
same,Drug uptake,[21],1.76 % ID/g
same,Drug uptake,[22],6.53 %ID
same,Drug uptake,[23],3.21 %ID
same,Drug uptake,[24],2.81 %ID
same,Drug uptake,[25],1.49 % ID/g
same,Drug uptake,[26],2.49 % ID/g
same,Drug uptake,[27],1.12 % ID/g
same,Drug uptake,[28],3.32 % ID/g
same,Drug uptake,[29],32.83 %ID
same,Drug uptake,[30],1.65 % ID/g
same,Drug uptake,[31],1.55 %ID
same,Drug uptake,[32],39.02 %ID
same,Drug uptake,[33],0.64 % ID/g
same,Drug uptake,[34],1.65 % ID/g
same,Drug uptake,[35],1.03 % ID/g
same,logD,[36],2.79
same,Drug uptake,[37],3.21 % ID/g
same,Drug uptake,[38],14.09 % ID/g
same,Drug uptake,[39],0.94 % ID/g
same,Drug uptake,[40],1.54 % ID/g
same,Drug uptake,[41],3.27 % ID/g
same,Drug uptake,[42],2.38 % ID/g
CNc1ccc(-c2nc3ccc(O)cc3s2)cc1[18F] [FLUTEMETAMOL F 18],Ki,[43],0.74 nM
